# Screening data from PubChem.
# Rows were chosen to be rich in hits. Some 4.1% of all compounds tested hit in one or more screens of this group.
# KCC2 mod = KCC2 cotransporter modulators, thallium flux, primary screen, cell-based, HEK293 KCC2, FluoZin-2 fluorescence, MLSMR. Solute carrier family 12 member 5 (Homo sapiens), Q9H2X9. B-score of Tl+ flux slope (higher = more flux/activation; lower = inhibition) at 10 µM. KCC2 cells, thallium flux FluoZin-2 fluorescence. 190,000 compounds, 2.2% hits;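 active = thallium flux slope and its plate-corrected score both differing from the plate sample mean at a set confidence after two filtering rounds, in either direction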;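 note: slope of fluorescence scaled to starting intensity during 10 to 20 s after thallium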
# KCNK9 block = KCNK9 potassium channel inhibitors, primary screen, HEK293 cells, thallium flux. Potassium channel subfamily K member 9 (Homo sapiens), Q9NPC2. FluxOR thallium flux fluorescence; active compounds read low. B-score at 10 µM. 310,000 compounds, 1.2% hits. AID 488922, 2010;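 active = ratio B-score over 3 SD below the library mean, with starting fluorescence within 5 SD of its mean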;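 note: negative B-score means less thallium flux so channel inhibition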
# KCNQ1 act = potentiators or activators of KCNQ1 channel, primary screen, cell-based, thallium flux, high-throughput; Potassium voltage-gated channel subfamily KQT member 1 (Homo sapiens), P51787; CHO-K1 KCNQ1, thallium flux FluxOR fluorescence; active compounds read high; B-score at 10 µM; 310,000 compounds, 0.35% hits; AID 2648, 2010;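 active = fluorescence ratio B-score, a plate-corrected score, at least three library SD, with initial intensity B-score within 5 SD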
#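 Schedule – 37 °C overnight plating, 90-min dark dye load, 20-min compound pretreatment · System – stable KCNQ1 CHO-K1 line · Probe or stimulus – thallium- and potassium-containing depolarizing buffer · Measured by – kinetic FluxOR fluorescence, 10 s baseline plus 110 s post-stimulus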
# KCNQ1 block = inhibitors of human KCNQ1 channel, primary screen, cell-based, thallium flux, high-throughput; B-score at 10 µM; AID 2642, 2010; Potassium voltage-gated channel subfamily KQT member 1 (Homo sapiens), P51787; CHO-K1 KCNQ1, FluxOR thallium flux fluorescence; active compounds read high; 310,000 compounds, 1.3% hits;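 active = compounds whose thallium flux B-score, printed positive for inhibition, exceeds three library SD while starting fluorescence stays within three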;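 note: channel opened by potassium depolarization with thallium stimulus after 20 min compound exposure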
# KCNK3 block = human KCNK3 channel inhibitors, primary screen, CHO cells, FluxOR thallium flux, B-score. Potassium channel subfamily K member 3 (Homo sapiens), O14649. FluxOR fluorescence; active compounds read low. B-score at 10 µM. 340,000 compounds, 0.84% hits;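 active = B-score under library mean minus 4 SD, starting fluorescence ratio at most library mean plus 5 SD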;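 note: more negative B-score means stronger inhibition of thallium flux through KCNK3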
# hERG protect = hERG rescue from dofetilide block, primary screen, cell-based, CHO-hERG, FluxOR thallium flux, dofetilide IC70; Voltage-gated inwardly rectifying potassium channel KCNH2 (Homo sapiens), Q12809; 310,000 compounds, 0.51% hits; AID 1511, 2009; activation (rescue from dofetilide block), less the hit threshold, % at 10 µM; dofetilide IC70 present;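 active = activation above the mean of controls blocked by dofetilide plus 5 SD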;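 note: thallium influx through hERG after potassium depolarization seen as dye fluorescence rise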
# Target sequence (Q12809 whole entry, looked up): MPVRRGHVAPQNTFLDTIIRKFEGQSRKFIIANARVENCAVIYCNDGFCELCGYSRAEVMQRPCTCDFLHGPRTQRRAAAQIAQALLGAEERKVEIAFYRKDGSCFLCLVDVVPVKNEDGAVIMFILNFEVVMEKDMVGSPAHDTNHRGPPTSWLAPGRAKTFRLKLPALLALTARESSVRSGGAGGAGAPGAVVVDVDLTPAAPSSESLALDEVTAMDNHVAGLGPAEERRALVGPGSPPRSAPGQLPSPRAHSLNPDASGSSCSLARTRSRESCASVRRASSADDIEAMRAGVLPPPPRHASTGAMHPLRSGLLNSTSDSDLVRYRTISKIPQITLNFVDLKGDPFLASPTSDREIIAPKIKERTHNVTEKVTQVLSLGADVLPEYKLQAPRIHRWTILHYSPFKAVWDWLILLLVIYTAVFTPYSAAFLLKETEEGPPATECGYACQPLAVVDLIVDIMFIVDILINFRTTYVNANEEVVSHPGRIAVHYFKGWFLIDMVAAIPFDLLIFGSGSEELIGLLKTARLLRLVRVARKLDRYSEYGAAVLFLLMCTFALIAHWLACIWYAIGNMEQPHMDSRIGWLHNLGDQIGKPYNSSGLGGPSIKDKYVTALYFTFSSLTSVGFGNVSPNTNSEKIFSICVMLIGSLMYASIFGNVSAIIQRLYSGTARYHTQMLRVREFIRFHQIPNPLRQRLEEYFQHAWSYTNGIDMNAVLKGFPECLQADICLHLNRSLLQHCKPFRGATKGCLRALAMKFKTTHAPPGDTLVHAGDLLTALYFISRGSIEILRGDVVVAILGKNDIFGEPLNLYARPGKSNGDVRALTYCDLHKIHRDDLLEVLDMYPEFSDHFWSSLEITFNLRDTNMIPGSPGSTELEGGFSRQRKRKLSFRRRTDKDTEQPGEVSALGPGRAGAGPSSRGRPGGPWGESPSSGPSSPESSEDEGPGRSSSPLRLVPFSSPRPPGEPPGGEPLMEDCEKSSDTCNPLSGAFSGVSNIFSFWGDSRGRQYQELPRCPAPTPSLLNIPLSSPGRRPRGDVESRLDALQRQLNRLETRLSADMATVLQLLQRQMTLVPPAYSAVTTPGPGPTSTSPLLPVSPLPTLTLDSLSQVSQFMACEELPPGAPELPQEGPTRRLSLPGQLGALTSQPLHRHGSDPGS
# KCC2 secondary = KCC2 modulators in sodium-free buffer, confirmation, cell-based, HEK293 KCC2, thallium flux, secondary assay. normalised thallium flux (F/F0 slope) at 10 µM. 3,700 compounds, 15% hits. FluoZin2 fluorescence; active compounds read high. AID 1713, 2009. shares compounds with KCC2 mod;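 active = thallium flux slope above the same plate's solvent-only control mean plus 3 SD; inconclusive = the two replicate wells disagree; inactive = no significant difference from solvent-only control wells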
# KCC2 bumet counter = thallium flux persisting under bumetanide in KCC2 cells, confirmation, counter-screen for KCC2 modulator project, cell-based, HEK293 KCC2, FluoZin2, secondary assay 3. shares compounds with KCC2 mod. HEK293-KCC2 + bumetanide/ouabain; active compounds read high. normalized thallium flux at 10 µM. 3,700 compounds, 49% hits. AID 1714, 2009;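 active = thallium entry rate above the same plate's blocked-transporter control wells by more than 3 SD; inconclusive = the two repeat wells disagree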;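 note: raw slope of fluorescence over initial fluorescence between 10 and 20 s after thallium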
# KCC2 sec2 = KCC2 modulators without ouabain present, confirmation, cell-based, HEK293 KCC2, thallium flux, FluoZin2, secondary assay 2; 3,700 compounds, 23% hits; AID 1715, 2009; normalized thallium flux at 10 µM; thallium flux FluoZin2 fluorescence; actives lie on both sides; F/F0 rise rate, 10–20 s post-thallium; shares compounds with KCC2 mod;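 active = thallium flux slope more than 3 SD above or below the plate's solvent-only control mean, mostly below; inconclusive = the two repeat wells disagreed; inactive = no significant shift from solvent-only controls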;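 note: raw slope with 0.1% DMSO as baseline and bumetanide as block control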
# HEK counter1 = thallium flux modulation in parental HEK cells, confirmation, counter-screen for KCC2 modulator project, cell-based, counterscreen 1. shares compounds with KCC2 mod. HEK293 parental cells, thallium flux FluoZin2, ouabain; baseline-ratio fluorescence slope, 10–20 s after thallium. thallium flux rate (normalised fluorescence) at 10 µM. 3,700 compounds, 46% hits;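 active = thallium flux rate significantly above the same plate's solvent-only control wells, beyond their mean plus 3 SD; inconclusive = the two replicate wells gave conflicting results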
# KCC2 retest ouab = KCC2 inhibitors and activators, ouabain retest, confirmation, HEK-KCC2 cells; shares compounds with KCC2 mod; HEK293-KCC2, thallium flux FluoZin2 fluorescence; bidirectional: low = inhibitor, high = activator; raw Tl+ flux slope (below DMSO = inhibition, above = activation) at 10 µM; 3,700 compounds, 48% hits; AID 1717, 2009;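 active = thallium flux slope beyond 3 SD from same-plate DMSO control mean in most replicates, usually higher, sometimes lower; inconclusive = repeat tests gave conflicting results; inactive = no significant difference from controls in most replicates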;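 note: slope of initial-normalized fluorescence between seconds 10 and 20 after thallium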
# HEK counter2 = native HEK Tl+ uptake effects, second counter-screen – HEK cells, counterscreen 2, counter-screen for KCC2 modulator project, confirmation. shares compounds with KCC2 mod. HEK293 parental, thallium flux FluoZin-2 fluorescence slope. thallium flux slope at 10 µM. 3,700 compounds, 33% hits;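 active = thallium flux slope above the same plate's solvent-control mean plus 3 SD in both duplicate wells; inconclusive = duplicate wells that disagreed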;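 note: run without ouabain in cells lacking the KCC2 cotransporter; slope of fluorescence scaled to its starting value between 10 and 20 s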
# * marks the source's active call; other numbers are inactive results; i = inactive; ? = inconclusive; . = no result given.
SMILES,KCC2 mod,KCNK9 block,KCNQ1 act,KCNQ1 block,KCNK3 block,hERG protect,KCC2 secondary,KCC2 bumet counter,KCC2 sec2,HEK counter1,KCC2 retest ouab,HEK counter2
CC[C@H]1C/C=C\Cc2ccccc2[C@@H](C(=O)C[C@@H](O)CC(C)=O)OC1=O,.,.,.,.,i,.,.,.,.,.,.,.
COCCNC(=O)c1cc(Br)ccc1Cl,-4.51*,i,i,i,i,-9.1,0.0109,0.0354*,0.0325,0.0191*,0.0284,?
O=C1CCCN1CCCNc1nc2c(S(=O)(=O)c3ccccc3)nnn2c2ccc(Cl)cc12,.,i,i,i,i,-3.4,.,.,.,.,.,.
Cn1nnc(NC(=S)NC(=O)c2ccc(-c3ccc(Br)cc3)o2)n1,5.2*,i,i,i,i,-5.2,0.0141*,0.0177*,0.0316,0.0167*,?,0.0121
N/C(=N\OC(=O)c1ccc(Cl)c([N+](=O)[O-])c1)c1ccccc1,.,i,i,i,i,-9.9,.,.,.,.,.,.
COc1ccc(CNC(=S)Nc2cccc(OC)c2)cc1,.,i,i,i,i,-6.9,.,.,.,.,.,.
C=CCSc1ncnc2sc(C)c(C)c12,4.79*,i,i,i,i,-0.3,0.0112,0.0229*,0.0343,0.0132*,0.0248,0.0129*
CC(=O)c1ccc(S(=O)(=O)NC2CC2)cc1,.,i,i,i,i,-3.1,.,.,.,.,.,.
O=c1oc(-c2ccc(F)cc2)nc2ccsc12,.,i,i,i,i,-8.7,0.00605,0.00502,0.0316,?,0.0168*,0.01
O=C(NNC(=S)Nc1ccc(Br)cc1)c1ccc(N2CCOCC2)c([N+](=O)[O-])c1,-3.83*,i,i,9*,i,-12.6,0.00931,0.00618,0.0306,?,0.0158*,0.0106
O=[N+]([O-])c1ccc(N/N=C\c2ccccc2OCc2ccccc2)cc1,0.663,i,i,i,i,-4.7,.,.,.,.,.,.
CCNC(=S)NN=C1CCC(C(C)(C)C)CC1 (stereo not drawn),3.31*,i,i,i,i,-1.8,0.00688,0.00658*,0.0277,0.0092*,0.0197,0.0106
N#C/C(=C(/O)COC(=O)c1ccccc1O)c1nc2ccccc2s1,-5.13*,i,i,i,i,-11.8,0.0063,0.00741,0.0287,0.0065,0.016*,0.00902
O=C(NC1CCCCCC1)c1ccc[nH]c1=S,12.4*,i,i,i,i,-14.5,0.0134*,0.0388*,0.0293,0.0159*,0.0375*,0.0112*
CCOc1ccc(S(=O)(=O)NCc2cccnc2)cc1,.,i,i,i,i,0.1,.,.,.,.,.,.
O=C(NC(=S)Nc1ccc2c(c1)OCCO2)c1ccc(F)cc1Cl,16.1*,i,i,i,i,-0.7,0.00988,0.0224*,0.0328,0.0118*,?,0.0112
COc1ccc2[nH]c3c(c2c1)CCN1C(=O)N([C@@H](C)C(=O)NC2CCCC2)C(=O)[C@]31C,.,i,i,i,i,-5.0,.,.,.,.,.,.
CCOc1cc(CNCCc2ccc(S(N)(=O)=O)cc2)cc(Cl)c1OCc1ccccc1,.,i,i,i,i,-21.7,?,0.00458,0.0307,0.00811,0.0171,0.0112
Cc1ccc(S(=O)(=O)N(C)C)cc1NC(=O)COc1ccccc1C(=O)Nc1ccccc1,.,i,i,i,i,-8.6,.,.,.,.,.,.
CCCCOc1cccc(C(=O)NC(=S)Nc2cccnc2)c1,6.04*,i,i,i,i,-2.9,0.0129*,0.0867*,0.0358,0.0287*,0.052*,0.0131*
CC1CCC/C(=N\NC(=S)NCc2ccccc2)C1 (stereo not drawn),8.05*,i,i,i,i,-4.9,0.0171,0.0104*,0.0267,?,0.0173,0.0118
CCOC(=O)N1CCN(Cc2nc3c(c(=O)n(C)c(=O)n3C)n2CCCc2ccccc2)CC1,.,i,i,i,i,-17.0,.,.,.,.,.,.
CC1CCCCN1C(=O)CSc1nnc(Cc2ccccc2)n1C (stereo not drawn),3.16*,i,i,i,i,-3.1,0.00549,0.00487,0.0294,0.00764,0.0179,0.0109
O=C(/C=C/c1ccccc1)NC(=S)N1CCSCC1,9.69*,i,i,i,i,-11.8,0.0223*,0.0257*,?,0.0181*,0.0251*,0.0204*
O=C1CCC(=O)N1c1ccc(NC2CCN(Cc3ccccc3)CC2)c([N+](=O)[O-])c1,-5.91*,i,i,i,i,-11.8,0.00724,0.00611,0.0245*,?,0.0235,0.0106
